Reference: ChEMBL document CHEMBL4513216, “Probing the Open Global Health Chemical Diversity Library for Multistage-Active Starting Points for Next-Generation Antimalarials” (ACS Infect Dis, 2020)

Experiment: Toxicity liver stage against HepG2, at 10uM
Assay type: cell-based
Design: test concentration 10 uM, cell line HepG2-A16-CD81EGFP
Conditions: human, HepG2-A16-CD81EGFP cells; read-out: INHIBITION
Method in brief: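 Uninfected HepG2-A16-CD81EGFP cells, 3 × 10^3 per well, 1536-well, plated on prespotted compound at 10 μM final, parasite-free screening media added to match infected plates; puromycin 10 μM positive, DMSO 0.5% negative; run in parallel with 48 h PbLuc assay at 37 °C, 5% CO2; viability by CellTiter-Glo luminescence, normalized to controls.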

Question: With `CN(Cc1cnn(C)c1)C(=O)C1COc2ccccc2C1` (stereo unspecified) as the compound, how does the cytotoxicity at 10 µM read?
Answer: Its cytotoxicity at 10 µM is 0.583%.

Question: With `O=C1CC2(CCCC2)CC(=O)N1Cc1ncccn1` as the compound, how does the cytotoxicity at 10 µM read?
Answer: The cytotoxicity at 10 µM was 1.27%.

Question: With `CN(C)c1cnn(Cc2nc3ccccc3n2C)c(=O)c1` as the compound, how does the cytotoxicity at 10 µM read?
Answer: The cytotoxicity at 10 µM was 10.9%.

Question: With `CN(C(=O)CN1CCCC1=O)C1CCCN(C2Cc3ccccc3C2)C1` (stereo unspecified) as the compound, how does the cytotoxicity at 10 µM read?
Answer: Its cytotoxicity at 10 µM is 0.024%.

Question: Which cytotoxicity at 10 µM does the source give for `Cc1ccccc1CN(CCN(C)C)Cc1ccc(O)c(C(=O)O)c1` here?
Answer: The cytotoxicity at 10 µM was 0.935%.

Question: With `Cc1ccc(-c2n[nH]cc2CN(Cc2nccn2C)C(C)C)cc1C` as the compound, how does the cytotoxicity at 10 µM read?
Answer: The cytotoxicity at 10 µM was 2.57%.

Question: Which cytotoxicity at 10 µM does the source give for `O=C(O)C(c1ccc2c(c1)OCO2)N1CCCCCC1` (stereo unspecified) here?
Answer: Its cytotoxicity at 10 µM is -0.293%.

Question: For `O=C(O)c1ccc(N2CCC(Oc3ccc(Cl)cc3)CC2)nc1`, which cytotoxicity at 10 µM is on record?
Answer: Its cytotoxicity at 10 µM is -55.6%.

Question: For `O=C(NCCc1c[nH]cn1)C1CCCN(Cc2ccco2)C1` (stereo unspecified), which cytotoxicity at 10 µM is on record?
Answer: The cytotoxicity at 10 µM was -0.123%.

Question: Which cytotoxicity at 10 µM does the source give for `Cc1ccc(CN(CCCO)Cc2nc3ccccc3[nH]2)s1` here?
Answer: The cytotoxicity at 10 µM was 7.18%.

Question: Which cytotoxicity at 10 µM does the source give for `COC(C)(C)CC(C)NCc1cc(-c2ccco2)on1` (stereo unspecified) here?
Answer: Its cytotoxicity at 10 µM is 1.81%.

Question: Which cytotoxicity at 10 µM does the source give for `CCC(=O)N1CCC(Oc2ccc(C(=O)NCCN(C)C)cc2Cl)CC1` here?
Answer: Its cytotoxicity at 10 µM is 4.12%.

Question: For `CCc1cc(N2CCC(NC3CCOCC3)CC2)nc(N(C)C)n1`, which cytotoxicity at 10 µM is on record?
Answer: The cytotoxicity at 10 µM was -14.5%.

Question: For `CNc1cncc(C2CCCN2C(=O)c2ccc3oc(=O)n(C)c3c2)n1` (stereo unspecified), which cytotoxicity at 10 µM is on record?
Answer: The cytotoxicity at 10 µM was -1.57%.

Question: With `COc1c(C2CCCN2C(=O)c2cnc[nH]2)c(C)nn1C` (stereo unspecified) as the compound, how does the cytotoxicity at 10 µM read?
Answer: The cytotoxicity at 10 µM was -1.68%.

Question: With `N#Cc1cccc(CNCCNC(=O)Cc2cccc(F)c2)c1` as the compound, how does the cytotoxicity at 10 µM read?
Answer: The cytotoxicity at 10 µM was 3.7%.

Question: Which cytotoxicity at 10 µM does the source give for `COC(=O)C(NC(=O)C1CC1)c1cc(F)ccc1F` (stereo unspecified) here?
Answer: Its cytotoxicity at 10 µM is -4.64%.

Question: With `O=C(CN1C=Nc2ccccc2S1(=O)=O)NCC1CC1` as the compound, how does the cytotoxicity at 10 µM read?
Answer: The cytotoxicity at 10 µM was -10.2%.

Question: For `Cc1nccc(-c2cccc(NCC(=O)NCC(=O)N3CCCC3)c2)n1`, which cytotoxicity at 10 µM is on record?
Answer: The cytotoxicity at 10 µM was -9.18%.

Question: Which cytotoxicity at 10 µM does the source give for `O=C(CCOc1ccccc1F)N1CCCC1Cn1cccn1` (stereo unspecified) here?
Answer: The cytotoxicity at 10 µM was -3.71%.

Question: With `COc1ccccc1CC(=O)N1CCC(NCc2ccc(C)o2)CC1` as the compound, how does the cytotoxicity at 10 µM read?
Answer: The cytotoxicity at 10 µM was -5.28%.

Question: For `O=C(Nc1ccc(CCN2CCC(O)CC2)cc1)C1CCCCC1`, which cytotoxicity at 10 µM is on record?
Answer: Its cytotoxicity at 10 µM is -17.7%.

Question: With `O=C(NCCNc1cnccn1)N1CCN(c2nccs2)CC1` as the compound, how does the cytotoxicity at 10 µM read?
Answer: The cytotoxicity at 10 µM was -0.84%.

Question: Which cytotoxicity at 10 µM does the source give for `Cc1nc(C)n(CC2CCCN(CCOc3ccccc3C#N)C2)n1` (stereo unspecified) here?
Answer: Its cytotoxicity at 10 µM is 4.61%.

Question: With `CN(C)Cc1cccc(C(=O)N2CCCC(n3cncn3)C2)c1` (stereo unspecified) as the compound, how does the cytotoxicity at 10 µM read?
Answer: The cytotoxicity at 10 µM was -5.87%.

Question: With `CC(C)NC(=O)Nc1ccc(CNCc2ccc(OC(F)F)cc2)cc1` as the compound, how does the cytotoxicity at 10 µM read?
Answer: The cytotoxicity at 10 µM was -3.95%.

Question: With `NS(=O)(=O)c1cc(C(=O)N2CCCC(n3ccnc3)C2)cs1` (stereo unspecified) as the compound, how does the cytotoxicity at 10 µM read?
Answer: Its cytotoxicity at 10 µM is -11.3%.

Question: Which cytotoxicity at 10 µM does the source give for `Cc1cnn(CC2CN(Cc3nc4ccccc4c(=O)[nH]3)CCO2)c1` (stereo unspecified) here?
Answer: Its cytotoxicity at 10 µM is -7.62%.

Question: With `O=C(NCCNc1ccc(C(F)(F)F)cn1)c1ccc(Cl)cc1F` as the compound, how does the cytotoxicity at 10 µM read?
Answer: The cytotoxicity at 10 µM was -1.99%.

Question: For `CC(C)c1nnc2n1CCN(C(=O)c1ccc(OCC3CC3)cc1)C2`, which cytotoxicity at 10 µM is on record?
Answer: The cytotoxicity at 10 µM was -6.14%.

Question: For `O=C(Cc1cccc(F)c1)NCCNCc1ccco1`, which cytotoxicity at 10 µM is on record?
Answer: The cytotoxicity at 10 µM was -6.08%.

Question: With `CCc1nc(C(=O)N2CCN(C)CC2C)nn1-c1ccccc1Cl` (stereo unspecified) as the compound, how does the cytotoxicity at 10 µM read?
Answer: Its cytotoxicity at 10 µM is -2.38%.

Question: For `CC(NC(=O)CSCC#N)c1cccc(NC(=O)c2ccccc2)c1` (stereo unspecified), which cytotoxicity at 10 µM is on record?
Answer: The cytotoxicity at 10 µM was -1.79%.

Question: With `CCc1nc2n(n1)CC(NCc1noc(-c3ccccc3)n1)CC2` (stereo unspecified) as the compound, how does the cytotoxicity at 10 µM read?
Answer: The cytotoxicity at 10 µM was -10.6%.

Question: Which cytotoxicity at 10 µM does the source give for `Cc1cc(C2CCCN(C(=O)CN3CCN(C)CC3)C2)n[nH]1` (stereo unspecified) here?
Answer: The cytotoxicity at 10 µM was -4.18%.

Question: For `COc1ncccc1CNC(=O)NC1CCOc2ccccc21` (stereo unspecified), which cytotoxicity at 10 µM is on record?
Answer: The cytotoxicity at 10 µM was -7%.

Question: Which cytotoxicity at 10 µM does the source give for `COc1ccc(CNCc2ccnc(N3CCOCC3)c2)c(OC)c1` here?
Answer: The cytotoxicity at 10 µM was -8.92%.

Question: Which cytotoxicity at 10 µM does the source give for `Cc1ccc2oc(C(=O)N3CCC(C(=O)N4CCCC4)CC3)cc2n1` here?
Answer: Its cytotoxicity at 10 µM is -1.35%.

Question: For `CC(C)c1ccc(OCCC(=O)N2CCC(CC(N)=O)CC2)cc1`, which cytotoxicity at 10 µM is on record?
Answer: The cytotoxicity at 10 µM was -14%.

Question: With `CNS(=O)(=O)c1ccc(C(=O)N2CCCC(n3cccn3)C2)cc1` (stereo unspecified) as the compound, how does the cytotoxicity at 10 µM read?
Answer: The cytotoxicity at 10 µM was -7.95%.

Question: For `CCC(CC)C(CNC(=O)Nc1cc(C)nn1C)N1CCOCC1` (stereo unspecified), which cytotoxicity at 10 µM is on record?
Answer: Its cytotoxicity at 10 µM is 1.74%.

Question: Which cytotoxicity at 10 µM does the source give for `CN(Cc1cnn(C)c1)C(=O)NC1CCN(Cc2ccccn2)CC1` here?
Answer: The cytotoxicity at 10 µM was -2.35%.

Question: With `CN(Cc1ccc2c(c1)OCCO2)C(=O)Cn1ccccc1=O` as the compound, how does the cytotoxicity at 10 µM read?
Answer: The cytotoxicity at 10 µM was 1.2%.

Question: For `Cc1nc(CN2CCCN(C(=O)C(C)OCC3CC3)CC2)cs1` (stereo unspecified), which cytotoxicity at 10 µM is on record?
Answer: Its cytotoxicity at 10 µM is -3.87%.

Question: Which cytotoxicity at 10 µM does the source give for `O=C1NCCN1C1CCN(CCc2cccs2)CC1` here?
Answer: Its cytotoxicity at 10 µM is -1.32%.

Question: With `O=C(NCCC(=O)N1CCCCCC1)c1c(O)cc(F)cc1F` as the compound, how does the cytotoxicity at 10 µM read?
Answer: The cytotoxicity at 10 µM was -1.8%.

Question: For `O=C(Cc1ccsc1)N1CCN(CC2CC2)c2ncccc2C1`, which cytotoxicity at 10 µM is on record?
Answer: The cytotoxicity at 10 µM was -101%.

Question: Which cytotoxicity at 10 µM does the source give for `CN1CC(=O)N(c2ccccc2)CC12CCN(C(=O)c1cnccn1)C2` (stereo unspecified) here?
Answer: Its cytotoxicity at 10 µM is 9.91%.

Question: For `CC(C)N(C)Cc1nnc2n1CCCN(c1ncccn1)C2`, which cytotoxicity at 10 µM is on record?
Answer: The cytotoxicity at 10 µM was 3.24%.

Question: With `CCOCCN1C[C@H](C(=O)Nc2cccnc2)[C@@H]2CCO[C@@H]2C1` as the compound, how does the cytotoxicity at 10 µM read?
Answer: Its cytotoxicity at 10 µM is -101%.

Question: With `CC[C@@H]1N(Cc2ccc(C)o2)CCC[C@]12CCC(=O)N2CCOC` as the compound, how does the cytotoxicity at 10 µM read?
Answer: The cytotoxicity at 10 µM was 10.5%.

Question: For `Cc1noc(C)c1CN1CCO[C@H]2CN(C(=O)C3CCOCC3)C[C@H]21`, which cytotoxicity at 10 µM is on record?
Answer: Its cytotoxicity at 10 µM is 0.845%.

Question: With `Cn1ccnc1C(=O)N[C@@H]1CN(Cc2ccoc2)[C@@H]2CCCO[C@@H]21` as the compound, how does the cytotoxicity at 10 µM read?
Answer: The cytotoxicity at 10 µM was -99.9%.

Question: With `c1cncc(CNc2ccc3nc(C4CCNCC4)nn3c2)c1` as the compound, how does the cytotoxicity at 10 µM read?
Answer: The cytotoxicity at 10 µM was -108%.

Question: For `NCC1CCC(C(NC(=O)C2CC2)c2ccccn2)CC1` (stereo unspecified), which cytotoxicity at 10 µM is on record?
Answer: The cytotoxicity at 10 µM was -12.6%.

Question: With `CCc1oc(C(=O)N2CC[C@@H]3CC[C@H](C2)N3)cc1CN(CC)CC` as the compound, how does the cytotoxicity at 10 µM read?
Answer: Its cytotoxicity at 10 µM is 4.83%.
